# Assay results reported in the M2OR odorant receptor database.
# Residue numbers refer to the chain shown, from its start.
# Key:
# Settings in all cases: stereoisomer not certain
# OR2W1 (Homo sapiens) = molecular target: T1, OR2W1 (Homo sapiens) (UniProt Q9Y3N9)
# T1 sequence (whole entry): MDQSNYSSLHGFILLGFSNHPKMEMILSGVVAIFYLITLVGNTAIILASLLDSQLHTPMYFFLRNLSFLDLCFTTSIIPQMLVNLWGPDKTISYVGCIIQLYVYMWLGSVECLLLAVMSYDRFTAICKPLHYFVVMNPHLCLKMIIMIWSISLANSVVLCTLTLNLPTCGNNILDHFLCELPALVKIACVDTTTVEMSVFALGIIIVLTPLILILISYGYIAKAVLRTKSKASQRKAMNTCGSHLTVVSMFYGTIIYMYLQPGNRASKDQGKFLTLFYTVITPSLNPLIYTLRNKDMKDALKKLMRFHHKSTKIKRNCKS
# Outline: (§1)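 Transient luciferase assays in mammalian cell lines were common, though methods varied by source. The values come from published papers and their supplementary material, with extra details from the original authors when needed. Responsive refers to a measured signal the original authors judged statistically different from baseline, and non-responsive (inactive) to the remainder.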
# OR2W1 [1] = test system: T2, OR2W1
# T2 sequence (whole entry): T1 sequence (whole entry) with D296N
# Outline: as §1
# OR2W1 [2] = test system: T3, OR2W1; remark: listed apart in the source
# T3 sequence (whole entry): T1 sequence (whole entry) with M81V
# Outline: as §1
# OR3A1 (Homo sapiens) = molecular target: T4, OR3A1 (Homo sapiens) (UniProt P47881)
# T4 sequence (whole entry): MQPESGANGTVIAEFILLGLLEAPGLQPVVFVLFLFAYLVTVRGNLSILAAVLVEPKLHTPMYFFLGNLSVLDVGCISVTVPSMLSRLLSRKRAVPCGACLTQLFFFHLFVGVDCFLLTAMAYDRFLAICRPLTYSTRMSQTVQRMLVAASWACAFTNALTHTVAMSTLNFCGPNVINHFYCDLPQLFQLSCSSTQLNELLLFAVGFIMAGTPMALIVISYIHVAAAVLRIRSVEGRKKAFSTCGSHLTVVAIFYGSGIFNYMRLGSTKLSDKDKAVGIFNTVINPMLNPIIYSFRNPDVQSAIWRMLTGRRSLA
# Outline: as §1
# OR2W3 (Homo sapiens) = molecular target: T5, OR2W3 (Homo sapiens) (UniProt Q7Z3T1)
# T5 sequence (whole entry): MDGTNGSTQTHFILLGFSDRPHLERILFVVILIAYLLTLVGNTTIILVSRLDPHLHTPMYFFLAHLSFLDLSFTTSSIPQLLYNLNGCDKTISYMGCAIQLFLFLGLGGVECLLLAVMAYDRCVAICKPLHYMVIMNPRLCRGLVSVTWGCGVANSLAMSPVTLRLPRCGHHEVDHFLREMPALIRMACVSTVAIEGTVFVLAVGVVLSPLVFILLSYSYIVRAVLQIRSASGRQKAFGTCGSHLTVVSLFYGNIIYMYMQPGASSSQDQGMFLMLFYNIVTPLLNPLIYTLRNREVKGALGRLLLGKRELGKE
# Outline: as §1
# OR2T8 (Homo sapiens) = OR2T8 (Homo sapiens) (UniProt A6NH00)
# Outline: as §1
# OR2V1 (Homo sapiens) = OR2V1 (Homo sapiens) (UniProt Q8NHB1)
# Outline: as §1
# OR2V2 (Homo sapiens) = OR2V2 (Homo sapiens) (UniProt Q96R30)
# Outline: as §1
# OR2Y1 (Homo sapiens) = OR2Y1 (Homo sapiens) (UniProt Q8NGV0)
# Outline: as §1
# OR2Z1 (Homo sapiens) = OR2Z1 (Homo sapiens) (UniProt Q8NG97)
# Outline: as §1
# OR3A2 (Homo sapiens) = OR3A2 (Homo sapiens) (UniProt P47893)
# Outline: as §1
# OR3A3 (Homo sapiens) = OR3A3 (Homo sapiens) (UniProt P47888)
# Outline: as §1
# OR3A1 [3] = test system: OR3A1
# Outline: as §1
# Target sequence in this assay (as listed by the source): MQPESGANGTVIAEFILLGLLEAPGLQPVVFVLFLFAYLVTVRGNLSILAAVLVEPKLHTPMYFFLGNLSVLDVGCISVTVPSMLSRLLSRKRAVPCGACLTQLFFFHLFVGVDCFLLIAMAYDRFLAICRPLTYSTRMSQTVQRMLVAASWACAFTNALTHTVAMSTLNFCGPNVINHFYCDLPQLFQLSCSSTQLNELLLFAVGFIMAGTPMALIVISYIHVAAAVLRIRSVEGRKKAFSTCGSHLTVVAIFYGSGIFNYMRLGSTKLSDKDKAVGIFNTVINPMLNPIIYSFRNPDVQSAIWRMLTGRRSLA
# OR3A1 [4] = test system: OR3A1; remark: listed apart in the source
# Outline: as §1
# Target sequence in this assay (as listed by the source): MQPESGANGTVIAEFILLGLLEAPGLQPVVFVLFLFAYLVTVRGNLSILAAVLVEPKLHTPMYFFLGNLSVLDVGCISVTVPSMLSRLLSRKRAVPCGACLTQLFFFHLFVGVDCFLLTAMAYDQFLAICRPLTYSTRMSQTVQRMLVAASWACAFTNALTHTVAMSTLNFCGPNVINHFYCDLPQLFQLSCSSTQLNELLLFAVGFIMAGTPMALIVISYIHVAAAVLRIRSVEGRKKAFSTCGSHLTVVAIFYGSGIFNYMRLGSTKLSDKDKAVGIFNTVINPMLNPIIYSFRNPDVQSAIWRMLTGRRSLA
# OR2T7 = test system: OR2T7
# Outline: as §1
# OR2W1 G96V = test system: OR2W1 G96V
# Outline: as §1
# OR2W5P (Homo sapiens) = OR2W5P (Homo sapiens) (UniProt A6NFC9)
# Outline: as §1
# OR2Y1 = test system: OR2Y1
# Outline: as §1
# OR3A2 R317K = test system: OR3A2 R317K
# Outline: as §1
# OR3A3 T48I L132F = test system: OR3A3 T48I L132F
# Outline: as §1
# 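Further: active if original authors judged signal statistically different from baseline.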
# Chain of OR3A2 (Homo sapiens) (P47893 whole entry): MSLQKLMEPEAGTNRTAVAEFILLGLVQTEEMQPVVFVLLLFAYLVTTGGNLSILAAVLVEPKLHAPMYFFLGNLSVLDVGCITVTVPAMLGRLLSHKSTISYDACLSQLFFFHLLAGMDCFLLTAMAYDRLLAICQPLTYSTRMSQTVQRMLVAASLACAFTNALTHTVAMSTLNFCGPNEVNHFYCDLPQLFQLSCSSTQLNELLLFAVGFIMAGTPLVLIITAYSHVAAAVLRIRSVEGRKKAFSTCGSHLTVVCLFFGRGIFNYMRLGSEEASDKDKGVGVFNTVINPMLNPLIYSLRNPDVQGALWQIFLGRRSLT
# Chain of OR2Y1 (Homo sapiens) (Q8NGV0 whole entry): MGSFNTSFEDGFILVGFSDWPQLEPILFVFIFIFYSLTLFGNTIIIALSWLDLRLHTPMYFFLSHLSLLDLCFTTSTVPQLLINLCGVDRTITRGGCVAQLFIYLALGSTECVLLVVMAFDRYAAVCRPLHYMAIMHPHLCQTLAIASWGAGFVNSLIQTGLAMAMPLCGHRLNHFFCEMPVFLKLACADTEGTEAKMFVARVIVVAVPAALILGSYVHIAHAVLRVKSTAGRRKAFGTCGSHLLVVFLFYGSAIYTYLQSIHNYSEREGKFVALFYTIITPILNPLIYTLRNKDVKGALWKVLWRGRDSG
# Chain of OR2Z1 (Homo sapiens) (Q8NG97 whole entry): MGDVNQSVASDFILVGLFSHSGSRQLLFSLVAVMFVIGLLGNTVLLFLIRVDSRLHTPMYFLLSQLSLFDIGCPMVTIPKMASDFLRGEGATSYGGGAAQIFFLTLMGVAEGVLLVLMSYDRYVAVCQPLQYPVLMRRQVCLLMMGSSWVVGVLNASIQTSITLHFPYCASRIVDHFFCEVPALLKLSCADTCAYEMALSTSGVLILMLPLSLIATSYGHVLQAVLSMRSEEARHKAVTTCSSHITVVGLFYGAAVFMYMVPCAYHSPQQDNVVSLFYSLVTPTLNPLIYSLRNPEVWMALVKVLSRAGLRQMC
# Chain of OR2V2 (Homo sapiens) (Q96R30 whole entry): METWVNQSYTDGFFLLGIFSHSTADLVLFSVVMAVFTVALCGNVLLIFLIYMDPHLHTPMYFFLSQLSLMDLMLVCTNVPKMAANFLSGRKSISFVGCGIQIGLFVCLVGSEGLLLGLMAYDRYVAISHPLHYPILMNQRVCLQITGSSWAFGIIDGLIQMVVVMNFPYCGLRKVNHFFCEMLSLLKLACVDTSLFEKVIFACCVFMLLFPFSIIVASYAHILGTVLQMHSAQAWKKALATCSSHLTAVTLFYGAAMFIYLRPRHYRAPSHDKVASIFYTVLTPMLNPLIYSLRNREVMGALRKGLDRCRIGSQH
# Chain of OR2T8 (Homo sapiens) (A6NH00 whole entry): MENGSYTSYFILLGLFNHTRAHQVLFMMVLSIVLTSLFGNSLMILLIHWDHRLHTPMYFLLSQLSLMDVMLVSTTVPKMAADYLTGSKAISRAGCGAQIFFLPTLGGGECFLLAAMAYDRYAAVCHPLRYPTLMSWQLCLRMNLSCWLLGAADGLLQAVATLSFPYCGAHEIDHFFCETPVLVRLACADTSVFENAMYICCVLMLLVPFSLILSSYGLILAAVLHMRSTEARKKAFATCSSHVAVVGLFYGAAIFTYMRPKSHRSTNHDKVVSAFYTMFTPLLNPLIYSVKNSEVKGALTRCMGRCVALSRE
# Chain of OR2V1 (Homo sapiens) (Q8NHB1 whole entry): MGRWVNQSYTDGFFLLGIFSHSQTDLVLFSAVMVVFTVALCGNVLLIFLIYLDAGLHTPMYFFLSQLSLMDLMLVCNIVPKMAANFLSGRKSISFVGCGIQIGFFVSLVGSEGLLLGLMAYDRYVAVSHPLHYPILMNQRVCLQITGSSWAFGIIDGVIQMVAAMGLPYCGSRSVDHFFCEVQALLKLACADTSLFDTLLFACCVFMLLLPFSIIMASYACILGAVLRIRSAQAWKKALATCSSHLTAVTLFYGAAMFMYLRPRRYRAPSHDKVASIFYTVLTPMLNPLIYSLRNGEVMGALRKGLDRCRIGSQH
# Chain of OR3A3 (Homo sapiens) (P47888 whole entry): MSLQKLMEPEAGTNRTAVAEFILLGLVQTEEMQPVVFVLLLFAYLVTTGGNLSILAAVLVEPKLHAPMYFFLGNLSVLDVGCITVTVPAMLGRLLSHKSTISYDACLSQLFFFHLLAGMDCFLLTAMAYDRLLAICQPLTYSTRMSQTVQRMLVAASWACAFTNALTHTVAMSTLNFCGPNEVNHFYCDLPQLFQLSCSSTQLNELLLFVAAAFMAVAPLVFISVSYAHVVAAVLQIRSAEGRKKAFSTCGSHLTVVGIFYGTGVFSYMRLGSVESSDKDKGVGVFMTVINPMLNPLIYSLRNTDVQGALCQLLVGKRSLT
# Chain of OR2T7 (as listed by the source): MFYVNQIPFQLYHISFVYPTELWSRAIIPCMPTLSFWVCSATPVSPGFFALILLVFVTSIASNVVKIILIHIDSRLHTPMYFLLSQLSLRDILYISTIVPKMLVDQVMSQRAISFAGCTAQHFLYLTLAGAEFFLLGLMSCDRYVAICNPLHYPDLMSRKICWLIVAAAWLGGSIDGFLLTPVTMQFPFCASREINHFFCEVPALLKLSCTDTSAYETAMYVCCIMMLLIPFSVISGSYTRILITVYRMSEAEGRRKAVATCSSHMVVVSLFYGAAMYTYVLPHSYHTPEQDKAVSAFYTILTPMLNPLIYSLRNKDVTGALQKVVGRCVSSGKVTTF
# Chain of OR3A2 R317K (as listed by the source, stated change not applied): as the sequence (P47893 whole entry) above, with R317K counted along it
# Chain of OR2W5P (Homo sapiens) (A6NFC9 whole entry): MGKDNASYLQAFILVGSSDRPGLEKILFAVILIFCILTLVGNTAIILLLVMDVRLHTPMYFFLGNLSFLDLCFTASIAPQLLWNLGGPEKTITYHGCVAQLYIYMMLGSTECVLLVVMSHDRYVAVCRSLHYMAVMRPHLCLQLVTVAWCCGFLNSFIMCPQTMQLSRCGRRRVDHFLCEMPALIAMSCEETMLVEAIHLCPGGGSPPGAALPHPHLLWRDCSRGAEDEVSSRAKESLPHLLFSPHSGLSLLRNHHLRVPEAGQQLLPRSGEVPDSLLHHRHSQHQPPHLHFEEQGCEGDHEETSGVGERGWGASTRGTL
# Chain of OR2W1 G96V (as listed by the source, stated change not applied): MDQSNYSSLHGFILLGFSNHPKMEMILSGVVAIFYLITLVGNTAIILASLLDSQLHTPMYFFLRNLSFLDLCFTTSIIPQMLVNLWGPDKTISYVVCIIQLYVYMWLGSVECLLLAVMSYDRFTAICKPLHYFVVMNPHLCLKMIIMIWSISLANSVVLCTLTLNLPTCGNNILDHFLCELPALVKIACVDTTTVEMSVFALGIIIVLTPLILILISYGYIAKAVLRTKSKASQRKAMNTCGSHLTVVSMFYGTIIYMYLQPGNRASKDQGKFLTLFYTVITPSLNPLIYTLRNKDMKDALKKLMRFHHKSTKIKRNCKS
# Chain of OR2Y1 (as listed by the source): as the sequence (Q8NGV0 whole entry) above, with V200L counted along it
smiles,measurement,setting,value
OCc1ccco1,odorant receptor agonist call,OR2W1 (Homo sapiens),active
same,odorant receptor agonist call,OR2W1 [1],active
same,odorant receptor agonist call,OR2W1 [2],inactive
C=CCc1ccc2c(c1)OCO2,odorant receptor agonist call,OR3A1 (Homo sapiens),inactive
CCOC(=O)Cc1ccccc1,odorant receptor agonist call,OR2W1 (Homo sapiens),active
same,odorant receptor agonist call,OR2W1 [1],active
same,odorant receptor agonist call,OR2W1 [2],active
CSSC,odorant receptor agonist call,OR2W1 (Homo sapiens),inactive
SCc1ccccc1,odorant receptor agonist call,OR2W1 (Homo sapiens),active
same,odorant receptor agonist call,OR2W1 [1],active
same,odorant receptor agonist call,OR2W1 [2],active
O=C(O)Cc1ccccc1,odorant receptor agonist call,OR2W1 (Homo sapiens),inactive
C=CCc1ccc(OC)cc1,odorant receptor agonist call,OR2W1 (Homo sapiens),active
same,odorant receptor agonist call,OR2W1 [1],active
same,odorant receptor agonist call,OR2W1 [2],active
O=Cc1ccco1,odorant receptor agonist call,OR2W1 (Homo sapiens),inactive
NCC(=O)c1ccccc1,odorant receptor agonist call,OR2W1 (Homo sapiens),inactive
Cc1cccc(C)c1,odorant receptor agonist call,OR2W3 (Homo sapiens),inactive
Cc1c([N+](=O)[O-])c(C)c([N+](=O)[O-])c(C(C)(C)C)c1[N+](=O)[O-],odorant receptor agonist call,OR2T8 (Homo sapiens),inactive
same,odorant receptor agonist call,OR2V1 (Homo sapiens),inactive
same,odorant receptor agonist call,OR2V2 (Homo sapiens),inactive
same,odorant receptor agonist call,OR2W1 (Homo sapiens),inactive
same,odorant receptor agonist call,OR2W3 (Homo sapiens),inactive
same,odorant receptor agonist call,OR2Y1 (Homo sapiens),inactive
same,odorant receptor agonist call,OR2Z1 (Homo sapiens),inactive
same,odorant receptor agonist call,OR3A1 (Homo sapiens),inactive
same,odorant receptor agonist call,OR3A2 (Homo sapiens),inactive
same,odorant receptor agonist call,OR3A3 (Homo sapiens),inactive
O=Cc1ccc2c(c1)OCO2,odorant receptor agonist call,OR2W1 (Homo sapiens),active
same,odorant receptor agonist call,OR2W1 [1],active
same,odorant receptor agonist call,OR2W1 [2],active
same,odorant receptor agonist call,OR3A1 (Homo sapiens),inactive
CCC1CCC(=O)O1 (stereo not drawn),odorant receptor agonist call,OR2W1 (Homo sapiens),inactive
C=CCc1ccccc1,odorant receptor agonist call,OR2W1 (Homo sapiens),inactive
CC(C=O)Cc1ccc2c(c1)OCO2 (stereo not drawn),odorant receptor agonist call,OR3A1 (Homo sapiens),active
same,odorant receptor agonist call,OR3A1 [3],inactive
same,odorant receptor agonist call,OR3A1 [4],inactive
C=CCSSCC=C,odorant receptor agonist call,OR2W1 (Homo sapiens),inactive
same,odorant receptor agonist call,OR2W1 [1],active
same,odorant receptor agonist call,OR2W1 [2],active
C=CCOC(=O)Cc1ccccc1,odorant receptor agonist call,OR2T7,inactive
same,odorant receptor agonist call,OR2T8 (Homo sapiens),inactive
same,odorant receptor agonist call,OR2V1 (Homo sapiens),inactive
same,odorant receptor agonist call,OR2V2 (Homo sapiens),inactive
same,odorant receptor agonist call,OR2W1 (Homo sapiens),active
same,odorant receptor agonist call,OR2W1 G96V,inactive
same,odorant receptor agonist call,OR2W3 (Homo sapiens),inactive
same,odorant receptor agonist call,OR2W5P (Homo sapiens),inactive
same,odorant receptor agonist call,OR2Y1 (Homo sapiens),inactive
same,odorant receptor agonist call,OR2Y1,inactive
same,odorant receptor agonist call,OR2Z1 (Homo sapiens),inactive
same,odorant receptor agonist call,OR3A1 (Homo sapiens),inactive
same,odorant receptor agonist call,OR3A1 [4],inactive
same,odorant receptor agonist call,OR3A2 (Homo sapiens),inactive
same,odorant receptor agonist call,OR3A2 R317K,inactive
same,odorant receptor agonist call,OR3A3 (Homo sapiens),inactive
same,odorant receptor agonist call,OR3A3 T48I L132F,inactive
Cc1ccc(O)c(C)c1,odorant receptor agonist call,OR2W1 (Homo sapiens),inactive
Cc1ccccc1O,odorant receptor agonist call,OR2W1 (Homo sapiens),inactive
O=c1cc(O)c2ccccc2o1,odorant receptor agonist call,OR2W1 (Homo sapiens),inactive
COc1ccc(C=O)cc1,odorant receptor agonist call,OR2W1 (Homo sapiens),active
same,odorant receptor agonist call,OR2W1 [1],active
same,odorant receptor agonist call,OR2W1 [2],active
same,odorant receptor agonist call,OR2W3 (Homo sapiens),inactive
SCc1ccco1,odorant receptor agonist call,OR2W1 (Homo sapiens),active
same,odorant receptor agonist call,OR2W1 [1],active
same,odorant receptor agonist call,OR2W1 [2],active
CC(=O)C=Cc1ccc2c(c1)OCO2,odorant receptor agonist call,OR3A1 (Homo sapiens),active
